Measurements from article PMC4245150 (Organometallics, 2014).

Legend:
A498 = assay: XTT cell viability assay, A498; type: cell-based, human
UO31 = assay: XTT cell viability assay, UO31; type: cell-based, human
How it was run: (§1)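 Cells kept in RPMI-1640 with 10% FBS, 1% NEAA and PenStrep at 37 °C, 5% CO2. Seeded at 5000 cells/well in phenol-red-free, antibiotic-free RPMI (10% FBS, 2 mM L-glutamine) and grown 24 h. Test compound was dissolved in 1% DMSO, diluted in water and added at 0.1–200 μM final for 24 or 72 h. XTT was added at 0.3 mg/mL for 4 h, and A450 read. IC50 is the concentration halving proliferation against untreated cells, from ≥2 independent experiments in triplicate.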

Caki-1 = assay: XTT cell viability assay, Caki-1; type: cell-based, human
How it was run: as §1

HEK-293T = assay: XTT cell viability assay, HEK-293T; type: cell-based, human; conditions: HEK-293T (nontumorigenic)
How it was run: as §1, with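 “HEK-293 cells kept” for “Cells kept”, “in DMEM” for “in RPMI-1640”, “antibiotic-free DMEM” for “antibiotic-free RPMI”, “and dosed” for “and added”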

PC3 = assay: XTT cell viability assay, PC3; type: cell-based, human
DU145 = assay: XTT cell viability assay, DU145; type: cell-based, human
How it was run: as §1

PI3 kinases = assay: HotSpot kinase assay, lipid PI3 kinases; type: biochemical; conditions: IC50 values only plotted in Figure 8
panel of 30 kinases = assay: HotSpot kinase assay, panel of 30 nonlipid kinases; type: biochemical; conditions: even at concentrations of 100 μM
CT-DNA = conditions: physiological pH / pH 7; cited from earlier work
plasmid (pBR322) DNA = assay: electrophoresis mobility shift assay with plasmid DNA; type: binding; conditions: metal/DNAbp ratios 0.25-2.0, 37 °C, 20 h, pH 7.39
How it was run: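 pBR322 DNA (20 μg/mL) in 5 mM Tris/HCl, 50 mM NaClO4, pH 7.39 incubated with test compound ([…] metal complex/DNAbp) for 20 h at 37 °C in the dark; free DNA and cisplatin-treated DNA as controls. Samples run on 1% agarose gel, 1.5 h at 80 V in Tris-acetate/EDTA, stained 30 min with GelRed.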

PKCι-par6 = PKCι-par6 in vitro; cited from earlier work

Row | SMILES | IC50 (A498; A498, 24 h incubation) [µM] | IC50 (A498; A498, 72 h incubation) [µM] | IC50 (UO31; UO31, 24 h incubation) [µM] | IC50 (UO31; UO31, 72 h incubation) [µM] | IC50 (Caki-1; Caki-1, 24 h incubation) [µM] | IC50 (Caki-1; Caki-1, 72 h incubation) [µM] | IC50 (HEK-293T; 24 h incubation) [µM] | IC50 (HEK-293T; 72 h incubation) [µM] | IC50 (PC3; PC3, 24 h incubation) [µM] | IC50 (PC3; PC3, 72 h incubation) [µM] | IC50 (DU145; DU145, 24 h incubation) [µM] | IC50 (DU145; DU145, 72 h incubation) [µM] | inhibition of PI3 kinase family (PI3 kinases) | inhibition of enzymatic activity of 30 kinases (panel of 30 kinases) | interaction with CT-DNA (CT-DNA) | effect on electrophoretic mobility of plasmid forms (plasmid (pBR322) DNA) | IC50 (PKCι-par6) [µM]
1 | [Cl-].[Cl-].[Ti+4].c1cc[cH-]c1.c1cc[cH-]c1 [titanocene dichloride] | > 200 | > 200 | > 200 | > 200 | > 200 | > 200 | > 200 | > 200 | > 200 | > 200 | > 200 | > 200 | inhibits exclusively protein kinases of the PI3 kinase family at nanomolar concentrations | did not inhibit the enzymatic activity to levels of 50% or below | does not interact with CT-DNA | – | –
2 | N.N.[Cl][Pt][Cl] [cisplatin] | 74.7 ± 6 | 37.2 ± 4.6 | > 100 | 8.9 ± 2.7 | 68.8 ± 0.14 | 29 ± 4.1 | 64.4 ± 7.9 | 3.2 ± 0.13 | 92 ± 18 | 14 ± 2.3 | 44.5 ± 0.33 | 12.1 ± 3.9 | – | – | – | decrease in mobility of the CCC form and an increase in mobility of the OC form | –
3 | OC[C@H]1O[C@H]([S-])[C@H](O)[C@@H](O)[C@@H]1O.[Au+] [aurothioglucose] | – | – | – | – | – | – | – | – | – | – | – | – | – | – | – | – | ~1
4 | O=C(O)CC([S-])C(=O)O.[Au+] (stereo not shown) [aurothiomalate] | – | – | – | – | – | – | – | – | – | – | – | – | – | – | – | – | ~1
5 | COc1ccc(C[C]2([Ti+2][C]3(Cc4ccc(OC)cc4)C=CC=C3)C=CC=C2)cc1.[Cl-].[Cl-] [Titanocene Y] | > 200 | > 29.6 | > 200 | > 200 | > 200 | 29.4 ± 4.2 | > 200 | > 200 | > 200 | 58.1 ± 11.2 | > 200 | 55.2 ± 7.9 | – | – | – | – | –
6 | O=C(O)C[P+]([Au-][Cl])(c1ccccc1)c1ccccc1 [compound 6, [HOC(O)CH2PPh2AuCl]] | 58 ± 11 | 43 ± 4.9 | 27.3 ± 2.7 | 5.2 ± 1.6 | 33.8 ± 2.1 | 23 ± 4.1 | 36.5 ± 3.3 | 9.7 ± 2.5 | 38.2 ± 2.2 | 30.2 ± 4.2 | 34.7 ± 1.8 | 31.3 ± 3.1 | – | – | – | does not affect the mobility of the faster-running supercoiled form | –
